Measurements: ChEMBL document CHEMBL4049428, “Exploring Derivatives of Quinazoline Alkaloid l-Vasicine as Cap Groups in the Design and Biological Mechanistic Evaluation of Novel Antitumor Histone Deacetylase Inhibitors” (J Med Chem, 2017)
Active and inactive are the calls of the source. The calls are words filed in the database; no cut-off is given here.

Experiments:
[1] = test system: HL-60; assay: Induction of reactive oxygen species in human HL60 cells at 10 uM measured after 48 hrs by H2DCFDA dye-based flow cytometric analysis (reference value: 0.4%); format: functional
[2] = test system: HL-60; assay: Induction of autophagy in human HL60 cells assessed as acidic vacuole formation in cytoplasm at 10 uM after 48 hrs by acridine orange dye-based fluorescent microscopic analysis; format: functional, cell-based
Summary of the method: (§1)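 Cells treated 48 h with a range of compound concentrations, SAHA 1.0 µM as positive control; acridine orange 1 µg/ml added 15 min before end at 37°C; cells washed in PBS and acidic vacuoles viewed by fluorescence microscopy.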

[3] = test system: MOLT-4; assay: Induction of mitochondrial membrane potential loss in human MOLT4 cells assessed as intact mitochondrial membrane potential at 5 uM measured after 48 hrs by Rh123 dye-based flow cytometric analysis (reference value: 90.4%); format: functional
Summary of the method: (§2)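 Cells seeded in 6-well plates 2-4 h, then 48 h with compound; Rh-123 1 µM added for the final half hour; cells centrifuged, washed twice in PBS, resuspended in PBS, and Ψm loss quantified by flow cytometry as percentage of cells.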

[4] = target: Histone deacetylase 2 (Homo sapiens, UniProt Q92769); assay: Inhibition of HDAC 2 in human HeLa nuclear extract using HDAC substrate-3 measured after 60 mins by fluorometric analysis
Chain of Histone deacetylase 2 (Q92769 whole entry): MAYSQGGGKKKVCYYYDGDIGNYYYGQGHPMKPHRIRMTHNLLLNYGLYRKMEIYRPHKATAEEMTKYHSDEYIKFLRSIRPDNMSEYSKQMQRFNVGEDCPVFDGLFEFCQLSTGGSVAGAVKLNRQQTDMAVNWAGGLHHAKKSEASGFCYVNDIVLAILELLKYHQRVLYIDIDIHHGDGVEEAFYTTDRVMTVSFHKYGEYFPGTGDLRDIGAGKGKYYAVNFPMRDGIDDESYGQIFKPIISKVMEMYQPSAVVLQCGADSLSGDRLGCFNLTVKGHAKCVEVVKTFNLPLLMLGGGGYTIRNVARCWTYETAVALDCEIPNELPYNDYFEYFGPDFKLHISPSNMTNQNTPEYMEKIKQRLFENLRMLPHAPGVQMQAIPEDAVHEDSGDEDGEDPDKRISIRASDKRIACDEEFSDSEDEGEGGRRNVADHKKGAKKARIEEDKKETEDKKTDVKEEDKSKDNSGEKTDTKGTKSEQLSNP

[5] = test system: MOLT-4; assay: Induction of autophagy in human MOLT4 cells assessed as acidic vacuole formation in cytoplasm at 10 uM after 48 hrs by acridine orange dye-based fluorescent microscopic analysis; format: functional, cell-based; summary of the method: as §1
[6] = Inhibition of HDAC in human HeLa nuclear extract using Boc-Lys(Ac)-AMC as substrate measured after 30 mins by fluorometric analysis
[7] = test system: Caco-2; assay: Cytotoxicity against human Caco2 cells assessed as growth inhibition at 10 uM after 48 hrs by MTT assay; format: functional; conditions: Caco-2, 48 h, read-out: GI
Summary of the method: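 MTT assay, 48 h exposure; adherent lines seeded 12 h and suspension lines 4 h before compound. Media: RPMI-1640/10% FCS (THP-1, HL-60, Colo-205, Caco-2, A549), DMEM/10% FCS (A549, MIAPaCa-2, MCF-7). MTT 4 h, formazan dissolved in DMSO, absorbance 570 nm. Mean ± S.D of three experiments in triplicate; SAHA 5 µM reference.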

[8] = test system: MOLT-4; assay: Induction of mitochondrial membrane potential loss in human MOLT4 cells assessed as intact mitochondrial membrane potential at 1 uM measured after 48 hrs by Rh123 dye-based flow cytometric analysis (reference value: 90.4%); format: functional; summary of the method: as §2
[9] = test system: MOLT-4; assay: Induction of reactive oxygen species in human MOLT4 cells at 1 uM measured after 48 hrs by H2DCFDA dye-based flow cytometric analysis (reference value: 1.1%); format: functional
[10] = test system: HL-60; assay: Induction of mitochondrial membrane potential loss in human HL60 cells assessed as intact mitochondrial membrane potential at 1 uM measured after 48 hrs by Rh123 dye-based flow cytometric analysis (reference value: 91.3%); format: functional; summary of the method: as §2
[11] = target: Histone deacetylase 1 (Homo sapiens, UniProt Q13547); assay: Inhibition of HDAC 1 in human HeLa nuclear extract using HDAC substrate-3 measured after 60 mins by fluorometric analysis
Chain of Histone deacetylase 1 (Q13547 whole entry): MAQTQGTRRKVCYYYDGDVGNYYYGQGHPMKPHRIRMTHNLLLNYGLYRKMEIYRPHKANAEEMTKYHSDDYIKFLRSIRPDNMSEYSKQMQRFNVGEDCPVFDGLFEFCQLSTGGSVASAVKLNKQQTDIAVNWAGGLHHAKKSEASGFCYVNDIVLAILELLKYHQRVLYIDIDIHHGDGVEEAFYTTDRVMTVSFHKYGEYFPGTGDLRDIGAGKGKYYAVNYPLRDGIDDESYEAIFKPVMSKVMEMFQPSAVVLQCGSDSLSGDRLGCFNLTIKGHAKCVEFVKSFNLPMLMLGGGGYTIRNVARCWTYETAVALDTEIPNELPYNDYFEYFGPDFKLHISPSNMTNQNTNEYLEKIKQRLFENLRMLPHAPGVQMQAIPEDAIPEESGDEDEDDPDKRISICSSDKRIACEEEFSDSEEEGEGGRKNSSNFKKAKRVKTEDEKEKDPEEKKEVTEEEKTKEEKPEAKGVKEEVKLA

For `O=C(CCCCCCC(=O)Nc1ccccc1CN1CC[C@H](O)C1)NO`, which Activity [1] is on record?
The Activity was 0.1%.

What about the Activity [2] of the same molecule?
The Activity was “Active”.

And the Activity [3]?
The Activity was 42.5%.

And the IC50 [4]?
Its IC50 is 268 nM.

What about the Activity [5] of the same molecule?
The Activity was “Active”.

What about the IC50 [6] of the same molecule?
The IC50 was 370 nM.

And the inhibition of growth at 10 µM [7]?
The inhibition of growth at 10 µM was 58%.

And the Activity [8]?
The Activity was 95.1%.

And the Activity [9]?
Its Activity is 1.1%.

What about the Activity [10] of the same molecule?
The Activity was 90.4%.

And the IC50 [11]?
The IC50 was 415 nM.
